# Test results from PubChem BioAssay.
# Calls of active or inactive are those of the source.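 The calls were made as follows, unless noted: active = GFP response above 150% of the DMSO level; inconclusive = fewer than 70 events counted for a yeast strain; inactive = the rest.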
# Tests used:
# [1] = RPL19A-GFP modulators, yeast TOR pathway, confirmation, cell-based, S. cerevisiae, flow cytometry, cherry picks, mother/daughter gates (AID 2270;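 active = GFP response below 50% of the DMSO control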); details: S. cerevisiae RPL19A-GFP strain, 3 h, at 10 µM, stronger effect = lower value, 100 = same GFP as DMSO wells
# [2] = LAP4-GFP expression modulators in yeast, confirmation, cell-based, cherry picks, flow cytometry, mother/daughter gates (AID 2271;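 active = GFP response above 150% of the DMSO control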;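 also: ratio of sample to DMSO plate mean so 100% equals DMSO level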); details: S. cerevisiae LAP4-GFP strain, 3 h, at 10 µM, stronger effect = higher value, 100 means same as DMSO control
# Procedure, shortened: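 Material – Alexa Fluor 633-labelled Saccharomyces cerevisiae GFP-fusion strain, single-plex · Incubation – compound exposure 3 h at 30 °C, end-over-end rotation · Measured by – GFP by flow cytometry · Measure – median GFP fluorescence as percent of plate-mean DMSO wells · Control set – positive rapamycin (400 ng/mL), negative DMSO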
# [3] = modulators of MEP2-GFP levels in yeast, confirmation, S. cerevisiae, flow cytometry GFP, cherry picks (AID 2272;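 active = GFP response above 150% of the DMSO control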;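 also: ratio of well signal to plate DMSO mean so 100% equals DMSO level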); details: S. cerevisiae MEP2-GFP strain, 3 h, at 10 µM, stronger effect = higher value
# [4] = AGP1-GFP expression modulators, hit retest, confirmation, cell-based, flow cytometry, S. cerevisiae, cherry picks (AID 2273);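 also: median GFP channel fluorescence over the whole cell population gate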; details: S. cerevisiae AGP1-GFP strain, 3 h, at 10 µM
# [5] = modulators of CIT2-GFP expression in yeast, confirmation, S. cerevisiae, GFP fusion, cherry picks, mother/daughter gates (AID 2274); details: S. cerevisiae CIT2-GFP strain, flow cytometry, 3 h, at 10 µM, stronger effect = higher value
# [6] = measured here: daughter cell gate
# [7] = measured here: mother cell gate
# [8] = measured here: daughter cell gate response
# [9] = measured here: mother cell gate response
Structure (SMILES),GFP response vs DMSO [1],"GFP response vs DMSO [1, 6]","GFP response vs DMSO [1, 7]",GFP response relative to DMSO [2],"GFP response relative to DMSO [2, 8]","GFP response relative to DMSO [2, 9]",GFP response vs DMSO [3],"GFP response, % of DMSO [4]","GFP response, % of DMSO [5]","GFP response, % of DMSO [5, 6]","GFP response, % of DMSO [5, 7]"
CN(C)c1ccc(N=Cc2nc(-c3ccccc3)oc2OC(=O)c2cccc(Cl)c2)cc1,101% (inactive),99.2%,101%,97.4% (inactive),97.2%,99.3%,100% (inactive),98.7% (inactive),102% (inactive),99.7%,102%
O=C1C(=O)c2ccc(-c3ccccc3)cc2-c2ccccc21,102% (inactive),104%,102%,117% (inactive),110%,124%,115% (inactive),90.4% (inactive),107% (inactive),106%,102%
COc1ccc(N2C(=O)C(Cl)=C(N(CCO)Cc3ccccc3)C2=O)cc1,101% (inactive),99.1%,102%,98.2% (inactive),99.1%,99.4%,101% (inactive),102% (inactive),100% (inactive),101%,99.3%
Oc1c(C(Nc2nc3ccccc3s2)c2ccco2)ccc2cccnc12 (stereo not given),98.9% (inactive),98.7%,95.9%,149% (inactive),132%,145%,112% (inactive),97.7% (inactive),100% (inactive),103%,94.9%
CCNc1nc(-c2ccc(Cl)cc2)cs1,101% (inactive),100%,101%,93.8% (inactive),97.2%,96.2%,102% (inactive),97.8% (inactive),104% (inactive),101%,106%
Cc1cc(O)c(C(=O)/C=C/c2cccc([N+](=O)[O-])c2)c(=O)o1,98.7% (inactive),101%,95.8%,149% (inactive),142%,152%,110% (inactive),107% (inactive),86.1% (inactive),90.5%,81.5%
CCOC(=O)C(=CNNc1cccc(Cl)c1)C(=O)OCC,103% (inactive),102%,102%,131% (inactive),125%,137%,111% (inactive),103% (inactive),103% (inactive),101%,104%
Cc1ccc(Oc2nc(-c3ccccn3)nc3ccccc23)cc1,98.2% (inactive),94.7%,97.8%,110% (inactive),107%,110%,103% (inactive),92.2% (inactive),91.5% (inactive),92%,90.7%
CCOC(=O)c1c(C)oc2c1c(C(c1ccncc1)N1CCOCC1)c(O)c1ccccc12 (stereo not given),102% (inactive),109%,89.6%,186% (active),167%,180%,131% (inactive),101% (inactive),103% (inactive),114%,94.4%
Cc1cccc(/C=C/c2onc(C)c2[N+](=O)[O-])n1,99.9% (inactive),99.5%,96.6%,146% (inactive),137%,147%,100% (inactive),94.3% (inactive),87.4% (inactive),91.5%,82.6%
O=C(COc1ccc(F)cc1Cl)Nc1nc(-c2ccccn2)cs1,98% (inactive),94.7%,97.1%,132% (inactive),132%,137%,110% (inactive),98.8% (inactive),94.4% (inactive),97.6%,89.3%
CC(C)c1ccc(C2C3CSCC=C3C(C#N)=C(N)C2(C#N)C#N)cc1 (stereo not given),97.2% (inactive),97.8%,95.3%,111% (inactive),108%,115%,101% (inactive),105% (inactive),99.7% (inactive),100%,97.7%
CCOCCCNC(=O)/C(C#N)=C/c1ccc([N+](=O)[O-])o1,118% (inactive),91.2%,87.9%,212% (active),132%,129%,285% (active),122% (inactive),182% (active),114%,110%
C/C(CCC12CC3CC(CC(C3)C1)C2)=N\NC(N)=S,87.9% (inactive),84.6%,90.7%,133% (inactive),125%,135%,98.3% (inactive),96% (inactive),89.8% (inactive),88.1%,87.8%
Cc1ccc(C(C[N+](=O)[O-])n2nc(C)cc2C)cc1 (stereo not given),97% (inactive),101%,93.6%,120% (inactive),120%,125%,103% (inactive),102% (inactive),90.9% (inactive),95.2%,87.8%
Cc1ccc2c(c1)/C(=C/c1ccc(F)cc1)C(=O)N2,94.5% (inactive),92.2%,92.7%,124% (inactive),110%,123%,108% (inactive),98.4% (inactive),95.8% (inactive),97.6%,94.9%
Cc1nnc(NC(=O)c2csc3c2CCC(C)C3)s1 (stereo not given),91.5% (inactive),87.2%,93.3%,117% (inactive),110%,124%,93.5% (inactive),93% (inactive),78.2% (inactive),76.8%,77.3%
N#C/C(=C/c1ccc(N2CCOCC2)o1)c1ccc(Br)cc1,96.6% (inactive),95.9%,95%,114% (inactive),114%,115%,114% (inactive),95.5% (inactive),102% (inactive),101%,99.3%
CCc1ccc(NC(=O)c2nc(S(=O)(=O)Cc3ccccc3)ncc2Cl)cc1,94.8% (inactive),94.2%,93.8%,126% (inactive),118%,124%,97.5% (inactive),96% (inactive),87.8% (inactive),90.9%,82.8%
C/C(=N\NC(=O)c1ccc(Cl)c(Cl)c1)c1cccc(NC(=O)C(C)C)c1,99.9% (inactive),99.8%,101%,94.2% (inactive),93.6%,94.6%,99.5% (inactive),96% (inactive),99.3% (inactive),100%,96.8%
O=[N+]([O-])c1cc(C(F)(F)F)ccc1NCCc1ccccn1,98.8% (inactive),99.3%,99.7%,96.5% (inactive),92.2%,96.5%,102% (inactive),98.9% (inactive),106% (inactive),106%,106%
CCc1cccc2sc(N3CCN(C(=O)c4ccc([N+](=O)[O-])o4)CC3)nc12,82.5% (inactive),85.9%,70.2%,251% (active),125%,222%,172% (inactive),108% (inactive),108% (inactive),99.3%,102%
CCOC(=O)c1ccc(NC(=O)c2ccc3c(c2)C(=O)N(Cc2cccnc2)C3=O)cc1,100% (inactive),99.6%,100%,94.1% (inactive),96%,94%,102% (inactive),99.3% (inactive),99.7% (inactive),101%,98.5%
Cc1nc2c(-c3ccc(F)cc3)c(C)nn2c(N2CCOCC2)c1C,100% (inactive),101%,100%,96.5% (inactive),96.5%,97.5%,104% (inactive),98.7% (inactive),104% (inactive),104%,101%
COc1ccc(-c2nn(-c3ccccc3)cc2C(=O)N/N=C/c2ccc([N+](=O)[O-])o2)cc1,103% (inactive),103%,103%,84.2% (inactive),92.5%,92.1%,100% (inactive),96.7% (inactive),113% (inactive),110%,115%
CSc1nc(N2CCN(c3ccccc3Cl)CC2)c2ccccc2n1,96.2% (inactive),96.7%,95.2%,98.9% (inactive),101%,98.4%,110% (inactive),102% (inactive),97.2% (inactive),97.6%,97.1%
Fc1ccc(C2CC(c3ccccc3)n3ncnc3N2)cc1 (stereo not given),96.8% (inactive),95.3%,98%,93.8% (inactive),94.1%,97.2%,100% (inactive),94.3% (inactive),92.6% (inactive),94.8%,91.2%
Cc1cc(NC(=O)c2cncc(Br)c2)ccc1NC(=O)c1cc2ccccc2o1,102% (inactive),100%,104%,90.2% (inactive),87.9%,95.2%,109% (inactive),95% (inactive),99.1% (inactive),98.1%,97.7%
CCCCCCNC(=O)c1c(O)c2cccc3c2n(c1=O)CCC3,100% (inactive),101%,100%,97.9% (inactive),97.6%,95.1%,107% (inactive),96.8% (inactive),96.9% (inactive),97.2%,96.1%
Cc1noc2ncnc(Sc3ccccc3Cl)c12,106% (inactive),104%,105%,112% (inactive),111%,112%,109% (inactive),101% (inactive),116% (inactive),113%,114%
